Measurements taken from PMC4411251 (The Journal of General Physiology, 2015).
“Also recorded” adds a separate entry of the source.

How the values were obtained:
TRPV1-R721A [1] = molecular target: T1, TRPV1-R721A (Rattus norvegicus, UniProt O35433, R721A); type: cell-based; details: Hill fit of dose–response, native lipids
TRPV1-WT [2] = molecular target: T2, TRPV1-WT (Rattus norvegicus, UniProt O35433); type: cell-based; details: Hill fit of dose–response, native lipids
TRPV1-R721A [3] = molecular target: T1, TRPV1-R721A; type: cell-based; details: for Hill slope nH, phosphoinositide activation of TRPV1-R721A: Hill fit of dose–response, 1 µM capsaicin
In short: (§1)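 Rat TRPV1 (WT or R721A) transiently expressed in F-11 cells and used 12–48 h post-transfection. […] Bath was 130 mM NaCl, 10 mM HEPES, 0.2 mM EDTA, pH 7.4, with steps from 0 mV to ±100 mV. Vehicle-subtracted currents were Hill-fitted per patch, normalized to Imax, and pooled (mean, SEM).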

TRPV1 = details: ref Collins and Gordon, 2013; cited from earlier work
TRPV1-WT [4] = molecular target: T2, TRPV1-WT; type: cell-based; details: Hill fit of dose–response, 1 µM capsaicin
In short: as §1

[5] = R721A mutation compared with WT

T2 sequence (O35433 whole entry): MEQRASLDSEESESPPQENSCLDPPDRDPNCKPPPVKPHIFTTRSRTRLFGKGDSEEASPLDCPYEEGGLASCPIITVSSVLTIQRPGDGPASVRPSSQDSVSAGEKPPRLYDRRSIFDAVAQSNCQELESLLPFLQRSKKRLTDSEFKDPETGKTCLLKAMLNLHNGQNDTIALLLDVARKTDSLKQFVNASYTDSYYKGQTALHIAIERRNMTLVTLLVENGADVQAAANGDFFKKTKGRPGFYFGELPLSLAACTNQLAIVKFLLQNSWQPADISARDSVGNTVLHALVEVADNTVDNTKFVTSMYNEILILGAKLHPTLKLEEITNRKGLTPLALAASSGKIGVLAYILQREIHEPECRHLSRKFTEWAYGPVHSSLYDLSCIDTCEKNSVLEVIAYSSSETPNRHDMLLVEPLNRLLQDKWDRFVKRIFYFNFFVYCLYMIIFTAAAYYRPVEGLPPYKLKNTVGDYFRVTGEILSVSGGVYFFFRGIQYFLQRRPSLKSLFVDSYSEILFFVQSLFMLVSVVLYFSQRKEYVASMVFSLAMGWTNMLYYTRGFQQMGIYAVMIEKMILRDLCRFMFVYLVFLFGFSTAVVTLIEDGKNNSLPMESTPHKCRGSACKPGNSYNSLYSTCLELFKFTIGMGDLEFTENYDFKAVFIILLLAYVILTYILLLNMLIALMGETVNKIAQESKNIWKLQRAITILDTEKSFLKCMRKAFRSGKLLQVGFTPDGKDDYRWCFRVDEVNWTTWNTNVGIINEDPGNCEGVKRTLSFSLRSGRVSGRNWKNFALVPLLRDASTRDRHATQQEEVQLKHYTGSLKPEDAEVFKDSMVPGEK
T1 sequence (O35433 whole entry R721A): as the sequence (O35433 whole entry) above, with R721A counted along it

SMILES	Hill slope nH, capsaicin activation of TRPV1-R721A (TRPV1-R721A [1])	Hill slope nH, capsaicin activation of TRPV1-WT (TRPV1-WT [2])	Hill slope nH, phosphoinositide activation of TRPV1-R721A (TRPV1-R721A [3])	increase in the EC50 value, TRPV1-R721A versus TRPV1-WT (TRPV1-R721A [3]; [5]) [fold]	K1/2 of activating effects on TRPV1 in the plasma membrane (TRPV1) [mol %]	Hill slope nH, phosphoinositide activation of TRPV1-WT (TRPV1-WT [4])	decrease in the EC50 for activation produced by the R721A mutation (in words) (TRPV1-R721A [3]; [5])	decrease in the EC50 value, TRPV1-R721A versus TRPV1-WT (TRPV1-R721A [3]; [5]) [fold]
COc1cc(CNC(=O)CCCC/C=C/C(C)C)ccc1O [capsaicin]	1	1						
CCCCCCCC(=O)OC[C@H](COP(=O)(O)O[C@@H]1[C@H](O)[C@H](O)[C@@H](OP(=O)(O)O)[C@H](OP(=O)(O)O)[C@H]1O)OC(=O)CCCCCCC [diC8-PI(4,5)P2, phosphoinositide 4,5-bisphosphate]			2	1.3	~0.03	2		
CCCCCCCC(=O)OC[C@H](COP(=O)(O)O[C@H]1[C@H](O)[C@@H](O)[C@H](OP(=O)(O)O)[C@@H](O)[C@H]1O)OC(=O)CCCCCCC [diC8-PI(4)P]			2			2	more than two orders of magnitude; also recorded: over two orders of magnitude	150
